The source of these data is ChEMBL document CHEMBL1134561, “6-Substituted-4-(3-bromophenylamino)quinazolines as putative irreversible inhibitors of the epidermal growth factor receptor (EGFR) and human epidermal growth factor receptor (HER-2) tyrosine kinases with enhanced antitumor activity” (J Med Chem, 2001).

What is called IC50 is the concentration that inhibits the measured activity by half.

Assay [1] has as its target Receptor tyrosine-protein kinase erbB-2 (Homo sapiens, UniProt P04626). The assay is described as follows: Inhibition of human epidermal growth factor receptor (HER-2) using enzyme assay. In short, it runs like this: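 His6-tagged HER-2 cytoplasmic domain was expressed in Sf-9 cells and purified on Ni-NTA (about 80% pure). Enzyme (12.5 ng/well) was preincubated with compound 10 min at room temperature in HEPES pH 7.4. Autophosphorylation ran 1 h with MnCl2/Na3VO4/DTT buffer plus 0.1 mM ATP–50 mM MgCl2 (as added). Europium anti-phosphotyrosine time-resolved fluorescence was read at 340/615 nm. IC50 came from eight concentrations, mean of duplicates.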

Assay [2] addresses Epidermal growth factor receptor (Homo sapiens, UniProt P00533). The assay is described as follows: Inhibition of epidermal growth factor receptor using enzyme assay.
Another assay concerns SK-BR-3. The assay is described as follows: Inhibition of cell growth of SKBr3 cell lines using cell-based assay. To be noted: Homo sapiens. The format is functional. In outline:
(§1)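 Cells kept in RPMI-1640 with 5% fetal bovine serum and plated at 5.0 × 10^4/mL. Next day they were dosed at 0.5, 5, 50, 500 and 5000 ng/mL and cultured 2 days. Survival was read by sulforhodamine B. IC50 is the concentration inhibiting growth by 50%, taken from the five-point dose-response curve.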

In assay [3] the test system is A-431. The assay is described as follows: Inhibition of human epidermoid carcinoma xenograft (A431) tumor growth. The format is functional, cell-based. In outline:
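Female athymic nu/nu mice received 5 × 10^6 A431 cells sc in the flank. At 80–120 mg tumor mass they were randomized, 10 per group. Dosing was oral, once daily on days 1–10, 40 mg/kg in 0.2% Klucel, with a vehicle control. Tumor mass [(length × width²)/2] was measured every 7 days from day 8 to 29. Relative growth is versus day 0, compared by Student t-test of log values.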
(In general: In xenograft studies the graft and the host belong to different species.)

The subject of another assay is SW-620. The assay is described as follows: Inhibition of cell growth of SW620 cell lines using cell-based assay. The format is functional. To be noted: Homo sapiens. In short, it runs like this:
as §1

For assay [4], the system named is A-431. The assay is described as follows: Inhibition of cell growth of human epidermoid carcinoma xenograft (A431) model using cell based assay. The format is functional.

Sequence of Epidermal growth factor receptor (P00533 whole entry): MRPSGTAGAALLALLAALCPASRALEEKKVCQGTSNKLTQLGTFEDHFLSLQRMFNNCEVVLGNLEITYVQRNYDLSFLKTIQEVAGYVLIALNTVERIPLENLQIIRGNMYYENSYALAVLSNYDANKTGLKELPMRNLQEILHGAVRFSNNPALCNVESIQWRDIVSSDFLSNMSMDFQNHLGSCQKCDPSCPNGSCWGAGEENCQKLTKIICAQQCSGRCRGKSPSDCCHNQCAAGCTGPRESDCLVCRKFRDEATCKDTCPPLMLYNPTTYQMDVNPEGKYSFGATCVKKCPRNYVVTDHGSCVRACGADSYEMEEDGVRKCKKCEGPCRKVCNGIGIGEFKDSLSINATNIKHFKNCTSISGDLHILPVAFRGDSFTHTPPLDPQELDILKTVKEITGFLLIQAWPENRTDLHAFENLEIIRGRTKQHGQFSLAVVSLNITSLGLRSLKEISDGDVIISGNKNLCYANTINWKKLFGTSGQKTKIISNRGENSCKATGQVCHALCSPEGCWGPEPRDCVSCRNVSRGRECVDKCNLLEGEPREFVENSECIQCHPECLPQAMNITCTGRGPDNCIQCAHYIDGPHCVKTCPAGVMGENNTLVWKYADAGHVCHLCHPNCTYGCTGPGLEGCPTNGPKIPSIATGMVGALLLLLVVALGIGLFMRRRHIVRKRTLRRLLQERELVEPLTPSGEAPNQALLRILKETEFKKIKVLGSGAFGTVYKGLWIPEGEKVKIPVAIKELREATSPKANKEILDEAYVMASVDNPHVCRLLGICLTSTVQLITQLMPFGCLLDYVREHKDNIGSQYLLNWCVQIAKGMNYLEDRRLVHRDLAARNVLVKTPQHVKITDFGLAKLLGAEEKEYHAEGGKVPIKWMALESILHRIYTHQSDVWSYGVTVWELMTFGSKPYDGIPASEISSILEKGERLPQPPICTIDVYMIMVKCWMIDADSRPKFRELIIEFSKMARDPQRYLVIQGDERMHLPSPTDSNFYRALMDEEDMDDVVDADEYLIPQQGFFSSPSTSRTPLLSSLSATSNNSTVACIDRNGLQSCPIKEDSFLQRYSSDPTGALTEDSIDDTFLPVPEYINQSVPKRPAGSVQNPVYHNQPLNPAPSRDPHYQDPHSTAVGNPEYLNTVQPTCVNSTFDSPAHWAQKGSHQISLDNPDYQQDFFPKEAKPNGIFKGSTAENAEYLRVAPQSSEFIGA
Sequence of Receptor tyrosine-protein kinase erbB-2 (P04626 whole entry, the tested form may be a part): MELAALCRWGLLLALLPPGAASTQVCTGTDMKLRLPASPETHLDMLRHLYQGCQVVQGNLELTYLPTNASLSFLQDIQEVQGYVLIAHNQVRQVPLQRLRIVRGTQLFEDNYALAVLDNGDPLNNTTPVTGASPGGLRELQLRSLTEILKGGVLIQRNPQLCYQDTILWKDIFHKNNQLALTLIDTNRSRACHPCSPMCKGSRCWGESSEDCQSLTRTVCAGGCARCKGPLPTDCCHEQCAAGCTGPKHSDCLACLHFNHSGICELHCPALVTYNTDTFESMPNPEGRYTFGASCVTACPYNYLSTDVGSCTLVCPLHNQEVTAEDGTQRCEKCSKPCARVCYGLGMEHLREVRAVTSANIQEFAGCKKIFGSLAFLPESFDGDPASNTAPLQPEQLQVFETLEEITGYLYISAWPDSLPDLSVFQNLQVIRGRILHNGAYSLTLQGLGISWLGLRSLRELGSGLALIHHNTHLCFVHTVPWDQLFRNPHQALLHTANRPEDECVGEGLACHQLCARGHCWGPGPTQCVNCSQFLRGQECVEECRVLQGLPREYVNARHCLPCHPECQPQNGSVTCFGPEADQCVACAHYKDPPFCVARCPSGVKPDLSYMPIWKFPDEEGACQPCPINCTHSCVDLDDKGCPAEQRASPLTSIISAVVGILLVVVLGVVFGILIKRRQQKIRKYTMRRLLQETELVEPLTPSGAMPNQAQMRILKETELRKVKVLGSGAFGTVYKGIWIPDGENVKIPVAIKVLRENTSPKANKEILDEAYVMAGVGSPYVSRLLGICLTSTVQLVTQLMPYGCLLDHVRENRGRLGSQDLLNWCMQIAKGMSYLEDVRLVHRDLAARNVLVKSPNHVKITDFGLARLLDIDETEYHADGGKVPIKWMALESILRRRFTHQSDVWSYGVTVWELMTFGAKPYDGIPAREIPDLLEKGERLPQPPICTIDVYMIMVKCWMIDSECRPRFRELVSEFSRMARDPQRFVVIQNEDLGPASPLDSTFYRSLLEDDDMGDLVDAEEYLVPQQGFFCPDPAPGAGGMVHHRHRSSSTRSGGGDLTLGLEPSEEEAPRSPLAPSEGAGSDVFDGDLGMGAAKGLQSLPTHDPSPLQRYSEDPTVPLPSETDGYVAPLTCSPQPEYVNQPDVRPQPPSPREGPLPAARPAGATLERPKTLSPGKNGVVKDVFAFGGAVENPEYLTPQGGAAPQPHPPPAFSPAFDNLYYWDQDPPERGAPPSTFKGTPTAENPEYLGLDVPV

Consider `O=C(/C=C/N1CCOCC1)Nc1ccc2ncnc(Nc3cccc(Br)c3)c2c1`, for which the IC50 was 4180 nM in assay [1]; 215 nM in assay [2]; 1020 nM with SK-BR-3; 1080 nM with A-431 [3]; 2020 nM in the assay on SW-620.
For `O=C(C#CCN1CCSCC1)Nc1ccc2ncnc(Nc3cccc(Br)c3)c2c1`, the IC50 in the assay with A-431 [4] worked out at 83 nM; in assay [1], 124 nM; in assay [2], 95 nM; in the assay on SK-BR-3 it was 2 nM; with SW-620, 581 nM.
As for `O=C(/C=C/CN1CCOCC1)Nc1ccc2ncnc(Nc3cccc(Br)c3)c2c1`, the IC50 in the assay with A-431 [4] was 1890 nM; in assay [1] it was 2780 nM; in assay [2], 74 nM; with SK-BR-3 it was 13 nM; in the assay on SW-620, 10700 nM.
In the case of `CN(C)C/C=C/C(=O)Nc1ccc2ncnc(Nc3cccc(Br)c3)c2c1`, the results for the IC50 (in assay [1]; with SK-BR-3; in the assay on SW-620) were 301 nM, 2 nM and 2340 nM, respectively.
As to `COC/C=C/C(=O)Nc1ccc2ncnc(Nc3cccc(Br)c3)c2c1`, the IC50 was found to be 8500 nM in the assay with A-431 [4]; 8830 nM in assay [1]; 1130 nM in assay [2]; 370 nM with SK-BR-3; 12100 nM in the assay with SW-620.
Take `CC(C)N(CC#CC(=O)Nc1ccc2ncnc(Nc3cccc(Br)c3)c2c1)C(C)C`: the IC50 in the assay with A-431 [4] amounted to 94 nM; in assay [1], 162 nM; in assay [2], 97 nM; in the assay on SK-BR-3 it was 4 nM; in the assay on SW-620, 302 nM.
Taken in the same sequence, the figures for `O=C(/C=C/CN1CCCCC1)Nc1ccc2ncnc(Nc3cccc(Br)c3)c2c1` were 182 nM, 1560 nM, 106 nM, 4 nM and 2680 nM.
Taken in the same sequence, the figures for `COCCN(C)C/C=C/C(=O)Nc1ccc2ncnc(Nc3cccc(Br)c3)c2c1` were 564 nM, 634 nM, 62 nM, 3 nM and 5890 nM.
As to `O=C(C#CCO)Nc1ccc2ncnc(Nc3cccc(Br)c3)c2c1`, the IC50 is 16 nM in assay [1] and 43 nM in the assay with SK-BR-3.
For the molecule `O=C(/C=C/CN1CCSCC1)Nc1ccc2ncnc(Nc3cccc(Br)c3)c2c1`, the IC50 in the assay with A-431 [4] was 589 nM; in assay [1], 2810 nM; in assay [2] it was 203 nM; with SK-BR-3, 12 nM; in the assay with SW-620, 8470 nM.
For the molecule `CCCN(C/C=C/C(=O)Nc1ccc2ncnc(Nc3cccc(Br)c3)c2c1)CCC`, the IC50 amounted to 145 nM in the assay with A-431 [4]; 1430 nM in assay [1]; 90 nM in assay [2]; 2 nM with SK-BR-3; 2280 nM in the assay on SW-620.
Taken in the same sequence, the figures for `CCN1CCN(CC#CC(=O)Nc2ccc3ncnc(Nc4cccc(Br)c4)c3c2)CC1` were 598 nM, 183 nM, 65 nM, 62 nM and 4600 nM.
In the case of `CCN(CC)C/C=C/C(=O)Nc1ccc2ncnc(Nc3cccc(Br)c3)c2c1`, the IC50 in the assay on A-431 [4] is 194 nM; in assay [1], 1160 nM; in assay [2] it was 73 nM; with SK-BR-3 it was 2 nM; with SW-620, 2390 nM.
Taken in the same sequence, the figures for `CC(C)N(C)CC#CC(=O)Nc1ccc2ncnc(Nc3cccc(Br)c3)c2c1` were 77 nM, 113 nM, 85 nM, 4 nM and 232 nM.
Regarding `CN(C)CC#CC(=O)Nc1ccc2ncnc(Nc3cccc(Br)c3)c2c1`, the IC50 in assay [1] turned out to be 14 nM; in the assay with SK-BR-3, 11 nM; in the assay on SW-620, 530 nM.
Regarding `COCOCC#CC(=O)Nc1ccc2ncnc(Nc3cccc(Br)c3)c2c1`, the IC50 in assay [1] turned out to be 122 nM; in assay [2], 59 nM; in the assay on SK-BR-3, 92 nM; with A-431 [3], 306 nM; in the assay on SW-620 it was 2080 nM.
In the case of `CCCN(CC#CC(=O)Nc1ccc2ncnc(Nc3cccc(Br)c3)c2c1)CCC`, the IC50 in the assay on A-431 [4] stood at 42 nM; in assay [1], 177 nM; in assay [2], 62 nM; with SK-BR-3, 2 nM; in the assay with SW-620 it was 198 nM.
The like results for `O=C(C#CCN1CCCCC1)Nc1ccc2ncnc(Nc3cccc(Br)c3)c2c1` were, in that order, 32 nM, 73 nM, 57 nM, 2 nM and 302 nM.
The like results for `O=C(/C=C/CN1CCC(N2CCCCC2)CC1)Nc1ccc2ncnc(Nc3cccc(Br)c3)c2c1` were, in that order, 756 nM, 1590 nM, 68 nM, 10 nM and 4150 nM.
The like results for `O=C(C#CCN1CCOCC1)Nc1ccc2ncnc(Nc3cccc(Br)c3)c2c1` were, in that order, 150 nM, 53 nM, 20 nM, 2 nM and 1660 nM.
`COCCOCC#CC(=O)Nc1ccc2ncnc(Nc3cccc(Br)c3)c2c1`: the IC50 turned out to be 77 nM in the assay on A-431 [4]; 116 nM in assay [1]; 65 nM in assay [2]; 9 nM in the assay with SK-BR-3; 945 nM in the assay on SW-620.
`C=CCN(C)CC#CC(=O)Nc1ccc2ncnc(Nc3cccc(Br)c3)c2c1`: the IC50 in assay [1] stood at 85 nM; in assay [2] it was 71 nM; in the assay on SK-BR-3, 1 nM; with A-431 [3] it was 33 nM; in the assay on SW-620 it was 289 nM.
With `C=CC(=O)Nc1ccc2ncnc(Nc3cccc(Br)c3)c2c1`, the IC50 in assay [1] is 114 nM; in the assay with SK-BR-3, 15 nM; in the assay on A-431 [3], 95 nM; in the assay with SW-620, 4130 nM.
As to `C=C(C)C(=O)Nc1ccc2ncnc(Nc3cccc(Br)c3)c2c1`, the values for the IC50 (in assay [1]; with SK-BR-3; with SW-620) were 15200 nM, 2220 nM and 20700 nM, respectively.
Turning to `CCN(CC)CC#CC(=O)Nc1ccc2ncnc(Nc3cccc(Br)c3)c2c1`, the IC50 is 111 nM in the assay with A-431 [4]; 38 nM in assay [1]; 12 nM in assay [2]; 6 nM in the assay on SK-BR-3; 610 nM in the assay on SW-620.
Consider `C=C(CN1CCOCC1)C(=O)Nc1ccc2ncnc(Nc3cccc(Br)c3)c2c1`, for which the IC50 in assay [1] worked out at 458 nM; in assay [2], 107 nM; with SK-BR-3, 3 nM; with A-431 [3] it was 128 nM; with SW-620 it was 470 nM.
On to `CC#CC(=O)Nc1ccc2ncnc(Nc3cccc(Br)c3)c2c1`, for which the IC50 was 378 nM in assay [1], 17 nM in the assay on SK-BR-3 and 1500 nM with SW-620.
`COCC1CCCN1CC#CC(=O)Nc1ccc2ncnc(Nc3cccc(Br)c3)c2c1` (centres undefined): the IC50 worked out at 81 nM in the assay with A-431 [4]; 117 nM in assay [1]; 65 nM in assay [2]; 2 nM in the assay with SK-BR-3; 324 nM in the assay on SW-620.
For the molecule `C/C=C\C(=O)Nc1ccc2ncnc(Nc3cccc(Br)c3)c2c1`, the results for the IC50 (in assay [1]; in the assay on SK-BR-3; in the assay with SW-620) were 21700 nM, 742 nM and 12500 nM, respectively.
Turning to `COC[C@@H]1CCCN1C/C=C/C(=O)Nc1ccc2ncnc(Nc3cccc(Br)c3)c2c1`, the IC50 worked out at 222 nM with A-431 [4]; 1910 nM in assay [1]; 131 nM in assay [2]; 2 nM in the assay with SK-BR-3; 2620 nM in the assay with SW-620.
Consider `COC[C@@H]1CCCN1C/C=C\C(=O)Nc1ccc2ncnc(Nc3cccc(Br)c3)c2c1`, for which the IC50 in the assay on A-431 [4] amounted to 353 nM; in assay [1] it was 2920 nM; in assay [2], 194 nM; in the assay with SK-BR-3, 13 nM; in the assay on SW-620 it was 2860 nM.
The like results for `COCC#CC(=O)Nc1ccc2ncnc(Nc3cccc(Br)c3)c2c1` were, in that order, 268 nM, 33 nM, 9 nM, 46 nM and 1730 nM.
`C/C=C/C(=O)Nc1ccc2ncnc(Nc3cccc(Br)c3)c2c1`: the IC50 in assay [1] is 91300 nM; with SK-BR-3, 1100 nM; with SW-620, 13100 nM.
For `O=C(/C=C/Cn1cccn1)Nc1ccc2ncnc(Nc3cccc(Br)c3)c2c1`, the IC50 was determined as 1370 nM in the assay with A-431 [4]; 15600 nM in assay [1]; 1120 nM in assay [2]; 568 nM in the assay with SK-BR-3; 11100 nM in the assay on SW-620.
Taken in the same sequence, the figures for `CN1CCC=C(C(=O)Nc2ccc3ncnc(Nc4cccc(Br)c4)c3c2)C1` were 2340 nM, 5040 nM, 115 nM, 478 nM and 10500 nM.
`CN(C/C=C/C(=O)Nc1ccc2ncnc(Nc3cccc(Br)c3)c2c1)CCO`: the IC50 with A-431 [4] is 329 nM; in assay [1], 414 nM; in assay [2] it was 14 nM; in the assay with SK-BR-3, 3 nM; in the assay with SW-620, 7530 nM.
Taken in the same sequence, the figures for `COC[C@H]1CCCN1C/C=C/C(=O)Nc1ccc2ncnc(Nc3cccc(Br)c3)c2c1` were 616 nM, 733 nM, 85 nM, 1 nM and 10100 nM.
